Measured values of several laboratories.
Protocols differ between the studies behind these lines.
Target: Serine/threonine-protein kinase Nek1 (NEK1, Homo sapiens, UniProt Q96PY6)
One construct used (Q96PY6 1-1258): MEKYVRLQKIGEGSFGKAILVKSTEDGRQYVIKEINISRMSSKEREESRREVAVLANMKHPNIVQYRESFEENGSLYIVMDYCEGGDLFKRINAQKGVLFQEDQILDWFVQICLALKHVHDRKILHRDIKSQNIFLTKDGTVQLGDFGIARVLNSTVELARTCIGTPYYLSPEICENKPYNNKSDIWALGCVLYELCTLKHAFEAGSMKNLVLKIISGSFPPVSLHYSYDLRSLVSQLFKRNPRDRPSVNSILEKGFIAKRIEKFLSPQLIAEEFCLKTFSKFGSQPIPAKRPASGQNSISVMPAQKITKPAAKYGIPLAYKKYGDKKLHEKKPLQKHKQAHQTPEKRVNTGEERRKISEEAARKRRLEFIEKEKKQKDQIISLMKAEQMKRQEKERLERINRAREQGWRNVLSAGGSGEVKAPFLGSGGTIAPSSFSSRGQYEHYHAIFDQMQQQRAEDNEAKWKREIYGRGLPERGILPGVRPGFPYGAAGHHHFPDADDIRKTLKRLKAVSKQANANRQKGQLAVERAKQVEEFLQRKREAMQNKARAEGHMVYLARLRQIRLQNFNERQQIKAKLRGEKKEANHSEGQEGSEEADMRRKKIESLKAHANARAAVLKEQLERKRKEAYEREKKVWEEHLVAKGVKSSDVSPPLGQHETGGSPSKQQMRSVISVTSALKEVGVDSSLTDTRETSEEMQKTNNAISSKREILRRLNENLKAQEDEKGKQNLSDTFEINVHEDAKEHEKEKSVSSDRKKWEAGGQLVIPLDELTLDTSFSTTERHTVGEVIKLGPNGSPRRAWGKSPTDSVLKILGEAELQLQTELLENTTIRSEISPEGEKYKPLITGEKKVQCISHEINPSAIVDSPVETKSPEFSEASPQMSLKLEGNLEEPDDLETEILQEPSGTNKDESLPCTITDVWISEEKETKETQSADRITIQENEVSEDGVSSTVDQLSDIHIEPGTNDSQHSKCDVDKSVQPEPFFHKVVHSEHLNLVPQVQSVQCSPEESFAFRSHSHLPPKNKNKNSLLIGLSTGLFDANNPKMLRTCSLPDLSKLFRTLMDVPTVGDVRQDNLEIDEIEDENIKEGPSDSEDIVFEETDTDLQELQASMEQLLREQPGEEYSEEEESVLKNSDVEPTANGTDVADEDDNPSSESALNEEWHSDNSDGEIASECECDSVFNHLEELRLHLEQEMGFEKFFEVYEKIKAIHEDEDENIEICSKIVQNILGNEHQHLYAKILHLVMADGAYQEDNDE

SMILES | assay | setting | remaining binding
F[C@@H]1CCN(c2nccc(-c3cnn4ncccc34)n2)C1 | binding | 1 µM | 100%
FC(F)(F)Oc1cccc(-c2cnc3ccc(-c4ccncc4)nn23)c1 | cell-free assay, competition with immobilised ligand | 5 µM | 78%
CS(=O)(=O)NCC[C@H](NC(=O)c1cncc2c1cnn2-c1ccc(F)cc1)c1ccnc(S(C)(=O)=O)c1 | cell-free assay, competition with immobilised ligand | 1 µM | 45%
O=C(Nc1c[nH]nc1C(=O)NC1CCNCC1)c1cc(F)cc(F)c1 | binding, competition with immobilised ligand | 1 µM | 100%
O=C(NCCCN1CCOCC1)c1ccc(Nc2ncc(Cl)c(-c3ccc(Cl)s3)n2)cc1 | binding, competition with immobilised ligand | 1 µM | 76%
C[C@@H]1CCN(c2nccc(-c3cnn4ncccc34)n2)C1 | binding | 1 µM | 100%
O=C(NS(=O)(=O)c1ccc(NCC2CCOCC2)c([N+](=O)[O-])c1)c1ccc(N2CCN(Cc3ccc(C(F)(F)F)cc3-c3ccc(Cl)cc3)CC2)cc1Oc1cnc2[nH]ccc2c1 | cell-free assay, competition with immobilised ligand | 1 µM | 99%
COc1ccnn2ncc(-c3ccnc(N(C)C)n3)c12 | binding | 1 µM | 100%
O=C(c1ccc(Nc2nccc(-c3cc4ccccc4s3)n2)cc1)N1CCC(N2CCCC2)CC1 | binding, competition with immobilised ligand | 1 µM | 31%
O=C(N[C@H]1CCCCC/C=C\C2C[C@@]2(C(=O)O)NC(=O)[C@@H]2C[C@@H](Oc3ccncc3)CN2C1=O)OC1CCCC1 (stereo partly shown) | binding, competition with immobilised ligand | 1 µM | 100%
COc1cnc(Nc2cccc(S(N)(=O)=O)c2)nc1N1CCN(c2ccccc2)C(=O)C1 | binding, competition with immobilised ligand | 1 µM | 100%
CN(c1nccc(-c2cnn3ncccc23)n1)C1CC1 | binding | 1 µM | 100%
COc1ncc2cc3ccccc3nc2c1C#N | cell-free assay, competition with immobilised ligand | 5 µM | 100%
CC1CCCN1c1nccc(-c2cnn3ncccc23)n1 (stereo not shown) | binding | 1 µM | 100%
CN(c1ccnc(CNc2nc(Nc3ccc4c(c3)CC(=O)N4)ncc2C(F)(F)F)n1)S(C)(=O)=O | cell-free assay, competition with immobilised ligand | 1 µM | 51%
O=C(NCCCN1CCOCC1)c1ccc(Nc2nccc(-c3cc4ccccc4s3)n2)cc1 | binding, competition with immobilised ligand | 1 µM | 72%
NS(=O)(=O)c1cc(NC(=O)C2(c3ccccc3Cl)CC2)ccc1Oc1cccc(Cl)c1 | cell-free assay, competition with immobilised ligand | 1 µM | 100%
N[C@@H]1CCN(c2nccc(-c3cnn4ncccc34)n2)C1 | binding | 1 µM | 100%
CN(C)C(=O)Cn1cc(-c2nc([C@@](C)(c3ccc(-c4cnc(N)nc4)cc3)C3CC3)no2)cn1 | cell-free assay, competition with immobilised ligand | 1 µM | 100%
CNC(=O)[C@@H]1CC[C@@H](n2c(-c3ccc4cnccc4c3)nc3ccc(C(=O)NCc4cccc(C(N)=O)c4)cc32)C1 | binding, competition with immobilised ligand | 1 µM | 100%
CCC(=O)N[C@H]1CC[C@@H](C(=O)N(C)c2ccc(-c3nc4ccccc4o3)cc2)C1 | cell-free assay, competition with immobilised ligand | 1 µM | 100%
C[C@@H](c1ccc(-n2cnc3c(N)ncnc32)cc1)N1CCc2nn(C)c(Cc3ccccc3)c2C1=O | binding, competition with immobilised ligand | 0.1 µM | 87%
